Measured values: ChEMBL document CHEMBL1122917, “Vinblastin-23-oyl amino acid derivatives: chemistry, physicochemical data, toxicity, and antitumor activities against P388 and L1210 leukemias” (J Med Chem, 1985)

Key:
Type in all cases: functional
Mus musculus [1] = assay: Percent increase in life span at dose 5 mg/kg/day in 10 mice implanted with P388 leukemia cell line
Procedure, shortened: (§1)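 Female DBA2 mice inoculated iv on day 0 with 10^4 P388 cells; single iv treatment on day 1 with drug as sulfate salt in physiological saline. Survival followed; %ILS from all deaths and survivors as (T/C × 100) − 100, maximal MST 30 days; survivors counted on days 30 and 60. Most experiments confirmed three times.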

Mus musculus [2] = assay: Percent increase in life span at dose 7 mg/kg/day in 10 mice implanted with P388 leukemia cell line; procedure, shortened: as §1
Mus musculus [3] = assay: Number of survivors on 30th day at dose 7 mg/kg/day in 10 mice implanted with P388 leukemia cell line
Mus musculus [4] = assay: Number of survivors on 60th day at dose 15 mg/kg/day in 10 mice implanted with P388 leukemia cell line
Mus musculus [5] = assay: Number of survivors on 30th day at dose 5 mg/kg/day in 10 mice implanted with P388 leukemia cell line
Mus musculus [6] = assay: Number of survivors on 30th day at dose 4 mg/kg/day in 10 mice implanted with P388 leukemia cell line
Mus musculus [7] = assay: Number of survivors on 60th day at dose 14 mg/kg/day in 10 mice implanted with P388 leukemia cell line
Mus musculus [8] = assay: Number of survivors on 60th day at dose 4 mg/kg/day in 10 mice implanted with P388 leukemia cell line
Mus musculus [9] = assay: Percent increase in life span of DBA2 mice after inoculation with L1210 leukemia intravenously at a dose of 15 mg/kg per day; settings: route intravenous
Mus musculus [10] = assay: Percent increase in life span at dose 14 mg/kg/day in 10 mice implanted with P388 leukemia cell line; procedure, shortened: as §1
Mus musculus [11] = assay: Number of survivors on 30th day at dose 17.5 mg/kg/day in 9 mice implanted with P388 leukemia cell line
Mus musculus [12] = assay: Number of survivors on 60th day at dose 17.5 mg/kg/day in 9 mice implanted with P388 leukemia cell line
Mus musculus [13] = assay: Number of survivors on 30th day at dose 10 mg/kg/day in 10 mice implanted with P388 leukemia cell line
Mus musculus [14] = assay: Number of survivors on 30th day at dose 14 mg/kg/day in 10 mice implanted with P388 leukemia cell line
Mus musculus [15] = assay: Number of survivors of DBA2 mice on 60th day after inoculation with L1210 leukemia cell line intravenously at a dose of 15 mg/kg/day; 0/10; settings: route intravenous
Mus musculus [16] = assay: Percent increase in life span at dose 4 mg/kg/day in 10 mice implanted with P388 leukemia cell line; settings: Mus musculus, P388; procedure, shortened: as §1
Mus musculus [17] = assay: Percent increase in life span at dose 17.5 mg/kg/day in 10 mice implanted with P388 leukemia cell line
Mus musculus [18] = assay: Percent increase in life span at dose 10 mg/kg/day in 10 mice implanted with P388 leukemia cell line; procedure, shortened: as §1
Mus musculus [19] = assay: Number of survivors of DBA2 mice on 30th day after inoculation with L1210 leukemia cell line intravenously at a dose of 15 mg/kg/day; 0/10; settings: route intravenous
Mus musculus [20] = assay: Number of survivors on 60th day at dose 12.5 mg/kg/day in 10 mice implanted with P388 leukemia cell line
Mus musculus [21] = assay: Number of survivors on 30th day at dose 15 mg/kg/day in 10 mice implanted with P388 leukemia cell line
Mus musculus [22] = assay: Number of survivors on 60th day at dose 10 mg/kg/day in 10 mice implanted with P388 leukemia cell line
Mus musculus [23] = assay: Percent increase in life span at dose 12.5 mg/kg/day in 10 mice implanted with P388 leukemia cell line; procedure, shortened: as §1
Mus musculus [24] = assay: Number of survivors on 30th day at dose 12.5 mg/kg/day in 10 mice implanted with P388 leukemia cell line
Mus musculus [25] = assay: Number of survivors on 60th day at dose 5 mg/kg/day in 10 mice implanted with P388 leukemia cell line
Mus musculus [26] = assay: Number of survivors on 60th day at dose 7 mg/kg/day in 10 mice implanted with P388 leukemia cell line; procedure, shortened: as §1
Mus musculus [27] = assay: Percent increase in life span of DBA2 mice after inoculation with L1210 leukemia intravenously at a dose of 9 mg/lg per day
Mus musculus [28] = assay: Number of survivors on 60th day at dose 6 mg/kg/day in 10 mice implanted with P388 leukemia cell line
Mus musculus [29] = assay: Number of survivors of DBA2 mice on 30th day after inoculation with L1210 leukemia cell line intravenously at a dose of 10 mg/kg/day; 0/10; settings: route intravenous
Mus musculus [30] = assay: Percent increase in life span at dose 6 mg/kg/day in 10 mice implanted with P388 leukemia cell line; procedure, shortened: as §1
Mus musculus [31] = assay: Number of survivors of DBA2 mice on 30th day after inoculation with L1210 leukemia cell line intravenously at a dose of 9 mg/kg/day; 0/10; settings: route intravenous
Mus musculus [32] = assay: Percent increase in life span at dose 8 mg/kg/day in 10 mice implanted with P388 leukemia cell line; procedure, shortened: as §1
Mus musculus [33] = assay: Number of survivors on 30th day at dose 6 mg/kg/day in 10 mice implanted with P388 leukemia cell line
Mus musculus [34] = assay: Number of survivors on 60th day at dose 11 mg/kg/day in 10 mice implanted with P388 leukemia cell line
Mus musculus [35] = assay: Percent increase in life span at dose 11 mg/kg/day in 10 mice implanted with P388 leukemia cell line; procedure, shortened: as §1
Mus musculus [36] = assay: Number of survivors on 60th day at dose 8 mg/kg/day in 10 mice implanted with P388 leukemia cell line; procedure, shortened: as §1
Mus musculus [37] = assay: Number of survivors of DBA2 mice on 60th day after inoculation with L1210 leukemia cell line intravenously at a dose of 9 mg/kg/day; 0/10; settings: route intravenous
Procedure, shortened: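 Female DBA₂ mice received 10⁴ L1210 cells iv on day 0. Compounds were given iv as sulfate salts in physiological saline, as a single dose on day 1 (mg/kg per day). Groups were 10 mice. Survivors were counted on day 60. Cells were maintained by ip passage in DBA₂ mice.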

Mus musculus [38] = assay: Number of survivors of DBA2 mice on 60th day after inoculation with L1210 leukemia cell line intravenously at a dose of 10 mg/kg/day; 0/10; settings: route intravenous
Mus musculus [39] = assay: Number of survivors on 30th day at dose 8 mg/kg/day in 10 mice implanted with P388 leukemia cell line
Mus musculus [40] = assay: Number of survivors on 30th day at dose 11 mg/kg/day in 10 mice implanted with P388 leukemia cell line
Mus musculus [41] = assay: Percent increase in life span of DBA2 mice after inoculation with L1210 leukemia intravenously at a dose of 10 mg/lg per day
Mus musculus [42] = assay: Percent increase in life span at dose 20 mg/kg/day in 10 mice implanted with P388 leukemia cell line; procedure, shortened: as §1
Mus musculus [43] = assay: Number of survivors on 30th day at dose 70 mg/kg/day in 10 mice implanted with P388 leukemia cell line; 0/10
Mus musculus [44] = assay: Number of survivors on 60th day at dose 50 mg/kg/day in 10 mice implanted with P388 leukemia cell line; 0/10
Mus musculus [45] = assay: Percent increase in life span at dose 50 mg/kg/day in 10 mice implanted with P388 leukemia cell line; procedure, shortened: as §1
Mus musculus [46] = assay: Percent increase in life span at dose 60 mg/kg/day in 10 mice implanted with P388 leukemia cell line; procedure, shortened: as §1
Mus musculus [47] = assay: Percent increase in life span at dose 40 mg/kg/day in 10 mice implanted with P388 leukemia cell line; procedure, shortened: as §1
Mus musculus [48] = assay: Number of survivors on 60th day at dose 60 mg/kg/day in 10 mice implanted with P388 leukemia cell line; 2/10
Mus musculus [49] = assay: Number of survivors on 30th day at dose 50 mg/kg/day in 10 mice implanted with P388 leukemia cell line; 1/10
Mus musculus [50] = assay: Number of survivors on 30th day at dose 20 mg/kg/day in 10 mice implanted with P388 leukemia cell line; 0/10
Mus musculus [51] = assay: Number of survivors on 60th day at dose 70 mg/kg/day in 10 mice implanted with P388 leukemia cell line; procedure, shortened: as §1
Mus musculus [52] = assay: Number of survivors on 60th day at dose 40 mg/kg/day in 10 mice implanted with P388 leukemia cell line; 1/10
Mus musculus [53] = assay: Number of survivors on 30th day at dose 40 mg/kg/day in 10 mice implanted with P388 leukemia cell line; 1/10
Mus musculus [54] = assay: Number of survivors on 30th day at dose 60 mg/kg/day in 10 mice implanted with P388 leukemia cell line; 3/10
Mus musculus [55] = assay: Number of survivors on 60th day at dose 20 mg/kg/day in 10 mice implanted with P388 leukemia cell line; 0/10
Mus musculus [56] = assay: Percent increase in life span at dose 70 mg/kg/day in 10 mice implanted with P388 leukemia cell line; procedure, shortened: as §1

Work on CCOC(=O)[C@@H](NC(=O)[C@@]1(O)[C@H](O)[C@]2(CC)C=CCN3CC[C@@]4(c5cc([C@@]6(C(=O)OC)C[C@H]7C[N@](CCc8c6[nH]c6ccccc86)C[C@](O)(CC)C7)c(OC)cc5N(C)[C@@]14C)[C@@H]32)C(C)C yielded an ILS at 5 mg/kg/day (Mus musculus [1]) of 17.2%, an ILS at 7 mg/kg/day (Mus musculus [2]) of 40% and a Survivors (Mus musculus [3]) of 0. The Survivors (Mus musculus [4]) was 2, the Survivors (Mus musculus [5]) was 0 and the Survivors (Mus musculus [6]) was 1. It also gave a Survivors (Mus musculus [7]) of 0, a Survivors (Mus musculus [8]) of 1 and an ILS at 15 mg/kg/day (Mus musculus [9]) of 67%. For the same molecule, the ILS at 14 mg/kg/day (Mus musculus [10]) was 108%, the Survivors (Mus musculus [11]) was 0 and the Survivors (Mus musculus [12]) was 0. For the same molecule, the Survivors (Mus musculus [13]) was 0, the Survivors (Mus musculus [14]) was 2 and the Survivors (Mus musculus [15]) was 0. The ILS at 4 mg/kg/day (Mus musculus [16]) was 13.5%, the ILS at 17.5 mg/kg/day (Mus musculus [17]) was 22.2% and the ILS at 10 mg/kg/day (Mus musculus [18]) was 53.4%. For the same molecule, the Survivors (Mus musculus [19]) was 0, the Survivors (Mus musculus [20]) was 0 and the Survivors (Mus musculus [21]) was 3. The Survivors (Mus musculus [22]) was 0, the ILS at 12.5 mg/kg/day (Mus musculus [23]) was 82.6% and the Survivors (Mus musculus [24]) was 2. For the same molecule, the Survivors (Mus musculus [25]) was 0 and the Survivors (Mus musculus [26]) was 0.
Work on CCOC(=O)C(CC(C)C)NC(=O)[C@@]1(O)[C@H](O)[C@]2(CC)C=CCN3CC[C@@]4(c5cc([C@@]6(C(=O)OC)C[C@H]7CN(CCc8c6[nH]c6ccccc86)C[C@](O)(CC)C7)c(OC)cc5N(C)[C@@]14C)[C@@H]32 (stereo not given in full) yielded an ILS (Mus musculus [27]) of 27%, a Survivors (Mus musculus [28]) of 0 and a Survivors (Mus musculus [29]) of 0. For the same molecule, the Survivors (Mus musculus [7]) was 0, the ILS at 6 mg/kg/day (Mus musculus [30]) was 26.7% and the ILS at 14 mg/kg/day (Mus musculus [10]) was 30%. It also gave a Survivors (Mus musculus [31]) of 0, a Survivors (Mus musculus [13]) of 7 and an ILS at 8 mg/kg/day (Mus musculus [32]) of 46.5%. The Survivors (Mus musculus [14]) was 2, the Survivors (Mus musculus [33]) was 0 and the Survivors (Mus musculus [34]) was 0. It also gave an ILS at 11 mg/kg/day (Mus musculus [35]) of 155%, an ILS at 10 mg/kg/day (Mus musculus [18]) greater than 146% and a Survivors (Mus musculus [36]) of 1. For the same molecule, the Survivors (Mus musculus [20]) was 1, the Survivors (Mus musculus [22]) was 2 and the ILS at 12.5 mg/kg/day (Mus musculus [23]) was greater than 146%. It also gave a Survivors (Mus musculus [24]) of 6, a Survivors (Mus musculus [37]) of 0 and a Survivors (Mus musculus [38]) of 0. For the same molecule, the Survivors (Mus musculus [39]) was 2, the Survivors (Mus musculus [40]) was 3 and the ILS (Mus musculus [41]) was 29.4%.
Molecule CCOC(=O)[C@H](Cc1ccc(O)cc1)NC(=O)[C@@]1(O)[C@H](O)[C@]2(CC)C=CCN3CC[C@@]4(c5cc([C@@]6(C(=O)OC)C[C@H]7C[N@](CCc8c6[nH]c6ccccc86)C[C@](O)(CC)C7)c(OC)cc5N(C)[C@@]14C)[C@@H]32 has an ILS at 20 mg/kg/day (Mus musculus [42]) of 29.9%, a Survivors (Mus musculus [43]) of 0 and a Survivors (Mus musculus [44]) of 0. It also gave an ILS at 50 mg/kg/day (Mus musculus [45]) of 49.5%, an ILS at 60 mg/kg/day (Mus musculus [46]) of 49.5% and an ILS at 40 mg/kg/day (Mus musculus [47]) of 53.3%. It also gave a Survivors (Mus musculus [48]) of 2, a Survivors (Mus musculus [49]) of 1 and a Survivors (Mus musculus [50]) of 0. The Survivors (Mus musculus [51]) was 0, the Survivors (Mus musculus [52]) was 1 and the Survivors (Mus musculus [53]) was 1. The Survivors (Mus musculus [54]) was 3, the Survivors (Mus musculus [55]) was 0 and the ILS at 70 mg/kg/day (Mus musculus [56]) was 49.5%.
